According to publication PMC5319884 (Biochemistry, 2017):
“Also recorded” adds a separate entry of the source. Where two headings read alike, the source gives them in different places.

Tests used:
Format in all cases: biochemical
hGOAT [1] = molecular target: T1, hGOAT (Homo sapiens, UniProt Q96T53); assay: in vitro hGOAT octanoylation activity assay
T1 sequence (Q96T53 1-435): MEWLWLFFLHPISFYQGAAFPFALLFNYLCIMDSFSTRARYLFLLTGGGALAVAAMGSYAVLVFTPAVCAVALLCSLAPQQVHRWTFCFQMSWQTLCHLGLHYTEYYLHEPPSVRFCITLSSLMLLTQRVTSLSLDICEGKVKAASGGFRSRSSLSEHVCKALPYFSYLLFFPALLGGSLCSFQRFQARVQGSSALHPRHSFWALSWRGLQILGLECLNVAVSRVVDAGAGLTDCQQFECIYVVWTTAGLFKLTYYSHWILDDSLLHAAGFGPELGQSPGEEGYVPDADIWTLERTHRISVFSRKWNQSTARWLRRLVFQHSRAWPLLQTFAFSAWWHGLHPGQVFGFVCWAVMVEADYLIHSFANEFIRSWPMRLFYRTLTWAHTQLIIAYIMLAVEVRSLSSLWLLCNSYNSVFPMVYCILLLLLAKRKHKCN
Procedure, shortened: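 hGOAT was expressed in Sf9 cell membrane fractions, homogenized by needle, and ~100 μg membrane protein was preincubated 30 min at room temperature with 1 μM MAFP and test compound or vehicle (DMSO or ethanol) in 50 mM HEPES pH 7.0. Reactions were started with 500 μM octanoyl-CoA and 1.5 μM acrylodan-labeled peptide, run 3 h at room temperature in the dark, acid/isopropanol-stopped, TCA-clarified and analysed by reverse-phase HPLC. Percent activity was taken as octanoylated/total peptide fluorescence relative to vehicle, from three independent determinations.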

hGOAT [2] = molecular target: T1, hGOAT; assay: inhibitor time dependence with hGOAT; details: preincubation 5-60 min, 10 min reaction, 30 μM CDDO-EA
Procedure, shortened: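 hGOAT Sf9 membranes (~100 μg protein) were first preincubated 30 min at RT with 1 μM MAFP in 50 mM HEPES pH 7.0. Inhibitor or vehicle was then added for 5, 10, 30 or 60 min before starting with 500 μM octanoyl CoA and 1.5 μM GSSFLC-acrylodan. The reaction ran only 10 min at RT in the dark, then was stopped and analysed by RP-HPLC. % activity versus vehicle and IC50 were derived per preincubation time; minimum of three measurements.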

hGOAT [3] = molecular target: T1, hGOAT; assay: inhibitor reversibility; details: pretreatment at 3 x IC50, 10-fold dilution
Procedure, shortened: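 Undiluted homogenised Sf9 membrane containing hGOAT (~7 μg/μL protein) was preincubated 30 min at RT with 10 μM MAFP and inhibitor or vehicle (DMSO or ethanol). It was then diluted 10-fold into 50 mM HEPES pH 7.0 with 500 μM octanoyl CoA, 1.5 μM GSSFLC-acrylodan, and either vehicle or inhibitor at the same final level as in preincubation. Reactions ran 3 h at RT in the dark, followed by RP-HPLC quantitation of octanoylated peptide.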

mGOAT = molecular target: T2, mGOAT (Mus musculus, UniProt P0C7A3); assay: in vitro mGOAT octanoylation activity assay; details: side-by-side assay, mGOAT IC50 higher than hGOAT
T2 sequence (P0C7A3 1-435): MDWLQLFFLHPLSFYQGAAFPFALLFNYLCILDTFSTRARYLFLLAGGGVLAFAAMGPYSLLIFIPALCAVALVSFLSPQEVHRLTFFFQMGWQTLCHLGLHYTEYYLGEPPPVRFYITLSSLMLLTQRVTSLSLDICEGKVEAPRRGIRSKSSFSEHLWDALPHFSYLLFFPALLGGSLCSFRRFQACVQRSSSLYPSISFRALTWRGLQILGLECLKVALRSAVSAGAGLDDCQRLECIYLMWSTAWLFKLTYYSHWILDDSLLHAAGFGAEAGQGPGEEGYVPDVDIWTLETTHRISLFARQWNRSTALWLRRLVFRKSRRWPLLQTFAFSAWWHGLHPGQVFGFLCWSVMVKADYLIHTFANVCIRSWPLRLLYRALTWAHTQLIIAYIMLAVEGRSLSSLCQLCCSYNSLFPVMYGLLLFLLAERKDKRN
Procedure, shortened: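 mGOAT and hGOAT were expressed in Sf9 insect-cell membrane fractions, which were thawed on ice and homogenised through an 18-gauge needle. About 100 μg membrane protein was preincubated 30 min at room temperature with 1 μM MAFP plus inhibitor or vehicle (DMSO or ethanol) in 50 mM HEPES pH 7.0.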

inhibition of hGOAT activity (hGOAT [1]) | reversibility of hGOAT inhibition (hGOAT [3]) | inhibition of hGOAT activity (hGOAT [1]; at concentrations up to 100 μM) | Compound | further results
most potent inhibition of hGOAT | reversible hGOAT inhibition | – | CCNC(=O)[C@]12CCC(C)(C)C[C@H]1[C@H]1C(=O)C=C3[C@@]4(C)C=C(C#N)C(=O)C(C)(C)[C@@H]4CC[C@@]3(C)[C@]1(C)CC2 [Compound 3] | time dependence of hGOAT inhibition (hGOAT [2]): time-dependent inhibition; IC50 against mGOAT relative to hGOAT (mGOAT): ~ 8 fold
lack of inhibition | – | – | CC1(C)CC[C@]2(C(=O)O)CC[C@]3(C)[C@H](C(=O)C=C4[C@@]5(C)C=C(C#N)C(=O)C(C)(C)[C@@H]5CC[C@]43C)[C@@H]2C1 [Compound 5] | –
– | – | negligible inhibition | C[C@H]1[C@H](C)CC[C@]2(C(=O)O)CC[C@]3(C)C(=CC[C@@H]4[C@@]5(C)CC[C@H](O)C(C)(C)[C@@H]5CC[C@]43C)[C@H]12 [Compound 6, ursolic acid] | –
– | – | fails to inhibit | CC1(C)CC[C@]2(C)CC=C3[C@]4(C)CC[C@H]5C(C)(C)[C@@H](O)CC[C@]5(C)[C@H]4CC[C@@]3(C)[C@@H]2C1 [Compound 8, taraxerol] | –
lack of hGOAT inhibition | – | – | C[C@]12CC[C@@H]3c4ccc(O)cc4CC[C@H]3[C@@H]1CCC2=O [Compound 15, estrone] | –
– | – | – | O=C1C=CCCC1 [Compound 18, cyclohexenone] | inhibition of hGOAT activity (hGOAT [1]; at concentrations up to 1 mM): does not inhibit hGOAT activity
– | reversible inhibition | – | [Dap^3]octanoyl-ghrelin (1-5)-NH2 | –

Compound | inhibition of hGOAT activity (hGOAT [1]) | reversibility of hGOAT inhibition (hGOAT [3]) | inhibition of hGOAT activity (hGOAT [1]; at concentrations up to 100 μM) | further results
COC(=O)[C@]12CCC(C)(C)C[C@H]1[C@H]1C(=O)C=C3[C@@]4(C)C=C(C#N)C(=O)C(C)(C)[C@@H]4CC[C@@]3(C)[C@]1(C)CC2 [Compound 2, methyl 2-cyano-3,12-dioxooleana-1,9(11)dien-28-oate] | exhibits inhibitory activity against hGOAT; also recorded: most potent inhibition of hGOAT | – | – | –
CC1(C)CC[C@]2(C(=O)O)CC[C@]3(C)C(=CC[C@@H]4[C@@]5(C)CC[C@H](O)C(C)(C)[C@@H]5CC[C@]43C)[C@@H]2C1 [Compound 7, oleanic acid] | – | – | negligible inhibition | –
CCN1C(=O)C=CC1=O [NEM, N-ethylmaleimide] | efficiently inhibits hGOAT | irreversible hGOAT inhibition | – | –
